Source: ChEMBL document CHEMBL2311431, “Synthesis and biological evaluation of some 5-arylidene-2-(1,3-thiazol-2-ylimino)-1,3-thiazolidin-4-ones as dual anti-inflammatory/antimicrobial agents” (Bioorg Med Chem, 2013)
In brackets after ≈: the same amount, converted by molar mass. Activity calls are given as the source filed them. No cut-off for these calls is given here.

What was measured:
Mus musculus [1] = test: Acute toxicity in AKR mouse up to 0.5 mmol/kg, ip; assay type: organism-based; settings: in vivo
Mus musculus [2] = test: Antiinflammatory activity in AKR mouse assessed as inhibition of carrageenan-induced paw edema at 0.01 mmol/kg, ip measured after 3.5 hrs of carrageenan-challenge; assay type: functional
In short: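 AKR mice of both sexes (pregnant females excluded), 6-10 per group, fasted during the experiment. Edema induced by intradermal 0.05 mL of 2% carrageenin into the right hind paw. Compound given at 0.01 mmol/kg ip, suspended in water with Tween-80, at the same time as carrageenin.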

[3] = target: T1, Prostaglandin G/H synthase 1 (Ovis aries) (UniProt P05979); test: Inhibition of ovine COX1 assessed as inhibition of PGF2a production by enzyme immunoassay; set-up: concentration or dose not given beside the values
T1 sequence (whole entry): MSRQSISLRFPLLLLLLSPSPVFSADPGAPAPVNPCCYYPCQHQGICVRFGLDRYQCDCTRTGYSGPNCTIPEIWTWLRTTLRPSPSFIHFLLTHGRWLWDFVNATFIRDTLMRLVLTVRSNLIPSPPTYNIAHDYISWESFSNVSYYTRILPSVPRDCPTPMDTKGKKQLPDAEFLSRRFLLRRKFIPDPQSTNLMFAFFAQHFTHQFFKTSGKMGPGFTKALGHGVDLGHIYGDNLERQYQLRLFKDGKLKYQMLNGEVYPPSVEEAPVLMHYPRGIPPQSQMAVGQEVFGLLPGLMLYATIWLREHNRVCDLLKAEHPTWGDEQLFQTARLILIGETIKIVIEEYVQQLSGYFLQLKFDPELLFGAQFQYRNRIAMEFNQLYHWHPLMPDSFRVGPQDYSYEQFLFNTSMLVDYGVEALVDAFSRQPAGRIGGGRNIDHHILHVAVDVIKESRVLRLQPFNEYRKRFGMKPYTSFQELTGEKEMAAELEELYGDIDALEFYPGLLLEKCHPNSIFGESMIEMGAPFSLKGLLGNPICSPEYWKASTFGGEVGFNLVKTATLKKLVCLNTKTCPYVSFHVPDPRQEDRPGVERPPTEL
In short: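 Ovine COX-1 from a commercial screening kit, tested with 0.1 µM arachidonic acid, which is below the saturating level. COX-derived PGH2 is reduced by SnCl2 to PGF2a, quantified by enzyme immunoassay with a broad prostaglandin antibody. At least triplicate.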

[4] = Inhibition of soybean lipoxygenase assessed as inhibition of sodium linolate conversion to 13-hydroperoxylinoleic acid after 4 mins by spectrophotometry; set-up: species or system Glycine max
Aspergillus niger [5] = test: Fungicidal activity against Aspergillus niger ATCC 6275 after 72 hrs by serial subcultivation method; assay type: functional; settings: ATCC 6275, 72 h
Aspergillus niger [6] = test: Antifungal activity against Aspergillus niger ATCC 6275 after 72 hrs by serial dilution technique; assay type: functional; settings: ATCC 6275, 72 h
In short: (§1)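 Serial dilution in malt broth; compounds from 1 mg/ml stocks in 5% DMSO; 72 h at 28 °C. MIC is the lowest concentration with no visible growth under a binocular microscope. Run in duplicate, repeated three times.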

Aspergillus fumigatus [7] = test: Fungicidal activity against Aspergillus fumigatus after 72 hrs by serial subcultivation method; assay type: functional
Aspergillus flavus [8] = test: Fungicidal activity against Aspergillus flavus ATCC 9643 after 72 hrs by serial subcultivation method; assay type: functional; settings: ATCC 9643, 72 h
Trichoderma viride [9] = test: Fungicidal activity against Trichoderma viride IAM 5061 after 72 hrs by serial subcultivation method; assay type: functional; settings: IAM 5061, 72 h
Penicillium ochrochloron [10] = test: Fungicidal activity against Penicillium ochrochloron ATCC 9112 after 72 hrs by serial subcultivation method; assay type: functional; settings: ATCC 9112, 72 h
Aspergillus flavus [11] = test: Antifungal activity against Aspergillus flavus ATCC 9643 after 72 hrs by serial dilution technique; assay type: functional; settings: ATCC 9643, 72 h; in short: as §1
Talaromyces funiculosus [12] = test: Fungicidal activity against Penicillium funiculosum ATCC 36839 after 72 hrs by serial subcultivation method; assay type: functional; settings: ATCC 36839, 72 h
Aspergillus fumigatus [13] = test: Antifungal activity against Aspergillus fumigatus after 72 hrs by serial dilution technique; assay type: functional; in short: as §1
Trichoderma viride [14] = test: Antifungal activity against Trichoderma viride IAM 5061 after 72 hrs by serial dilution technique; assay type: functional; settings: IAM 5061, 72 h; in short: as §1
Penicillium ochrochloron [15] = test: Antifungal activity against Penicillium ochrochloron ATCC 9112 after 72 hrs by serial dilution technique; assay type: functional; settings: ATCC 9112, 72 h; in short: as §1
Talaromyces funiculosus [16] = test: Antifungal activity against Penicillium funiculosum ATCC 36839 after 72 hrs by serial dilution technique; assay type: functional; settings: ATCC 36839, 72 h; in short: as §1
Escherichia coli [17] = test: Bactericidal activity against Escherichia coli ATCC 35210 after 72 hrs by serial subcultivation method; assay type: functional; settings: ATCC 35210, 72 h
Pseudomonas aeruginosa [18] = test: Bactericidal activity against Pseudomonas aeruginosa ATCC 27853 after 72 hrs by serial subcultivation method; assay type: functional; settings: ATCC 27853, 72 h
Listeria monocytogenes [19] = test: Bactericidal activity against Listeria monocytogenes NCTC 7973 after 72 hrs by serial subcultivation method; assay type: functional; settings: NCTC 7973, 72 h
Bacillus cereus [20] = test: Bactericidal activity against Bacillus cereus clinical isolate after 72 hrs by serial subcultivation method; assay type: functional
Micrococcus flavus [21] = test: Bactericidal activity against Micrococcus flavus ATCC 10240 after 72 hrs by serial subcultivation method; assay type: functional; settings: ATCC 10240, 72 h
Staphylococcus aureus [22] = test: Bactericidal activity against Staphylococcus aureus ATCC 6538 after 72 hrs by serial subcultivation method; assay type: functional; settings: ATCC 6538, 72 h
Escherichia coli [23] = test: Antibacterial activity against Escherichia coli ATCC 35210 after 24 hr by microdilution test; assay type: functional; settings: ATCC 35210, 24 h
In short: (§2)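 Broth microdilution in LB medium, about 1.0×10^4 cfu per well; compounds from 1 mg/ml stocks in 5% DMSO. Incubated 24 h. MIC is the lowest concentration with no visible growth under a binocular microscope. Run in duplicate, repeated three times.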

Listeria monocytogenes [24] = test: Antibacterial activity against Listeria monocytogenes NCTC 7973 after 24 hr by microdilution test; assay type: functional; settings: NCTC 7973, 24 h; in short: as §2
Pseudomonas aeruginosa [25] = test: Antibacterial activity against Pseudomonas aeruginosa ATCC 27853 after 24 hr by microdilution test; assay type: functional; settings: ATCC 27853, 24 h; in short: as §2
Micrococcus flavus [26] = test: Antibacterial activity against Micrococcus flavus ATCC 10240 after 24 hr by microdilution test; assay type: functional; settings: ATCC 10240, 24 h; in short: as §2
Bacillus cereus [27] = test: Antibacterial activity against Bacillus cereus clinical isolate after 24 hr by microdilution test; assay type: functional; in short: as §2
Staphylococcus aureus [28] = test: Antibacterial activity against Staphylococcus aureus ATCC 6538 after 24 hr by microdilution test; assay type: functional; settings: ATCC 6538, 24 h; in short: as §2

Row | SMILES | Activity (Mus musculus [1]) | inhibition in vivo at 10 µmol/kg (Mus musculus [2]) | inhibition ([3]; concentration not given here) | IC50 ([4]; read-out: IC50) | MFC (Aspergillus niger [5]) | MIC (Aspergillus niger [6]) | MFC (Aspergillus fumigatus [7]) | MFC (Aspergillus flavus [8]) | MFC (Trichoderma viride [9]) | MFC (Penicillium ochrochloron [10]) | MIC (Aspergillus flavus [11]) | MFC (Talaromyces funiculosus [12]) | MIC (Aspergillus fumigatus [13]) | MIC (Trichoderma viride [14]) | MIC (Penicillium ochrochloron [15]) | MIC (Talaromyces funiculosus [16]) | MBC (Escherichia coli [17]) | MBC (Pseudomonas aeruginosa [18]) | MBC (Listeria monocytogenes [19]) | MBC (Bacillus cereus [20]) | other results
1 | Cc1csc(/N=C2\NC(=O)/C(=C/c3ccc(Cl)cc3)S2)n1 | Non-toxic | 42% | 74% | 76 µM | 15.2 µM (≈ 5.1 µg/mL) | 15.2 µM (≈ 5.1 µg/mL) | 15.2 µM (≈ 5.1 µg/mL) | 15.2 µM (≈ 5.1 µg/mL) | 15.2 µM (≈ 5.1 µg/mL) | 15.2 µM (≈ 5.1 µg/mL) | 15.2 µM (≈ 5.1 µg/mL) | 15.2 µM (≈ 5.1 µg/mL) | 15.2 µM (≈ 5.1 µg/mL) | 7.6 µM (≈ 2.55 µg/mL) | 7.6 µM (≈ 2.55 µg/mL) | 7.6 µM (≈ 2.55 µg/mL) | 240 µM (≈ 80.6 µg/mL) | 120 µM (≈ 40.3 µg/mL) | 60 µM (≈ 20.2 µg/mL) | 30 µM (≈ 10.1 µg/mL) | MBC (Micrococcus flavus [21]): 60 µM (≈ 20.2 µg/mL); MBC (Staphylococcus aureus [22]): 240 µM (≈ 80.6 µg/mL); MIC (Escherichia coli [23]): 120 µM (≈ 40.3 µg/mL); MIC (Listeria monocytogenes [24]): 30 µM (≈ 10.1 µg/mL); MIC (Pseudomonas aeruginosa [25]): 30 µM (≈ 10.1 µg/mL); MIC (Micrococcus flavus [26]): 30 µM (≈ 10.1 µg/mL); MIC (Bacillus cereus [27]): 30 µM (≈ 10.1 µg/mL); MIC (Staphylococcus aureus [28]): 120 µM (≈ 40.3 µg/mL)
2 | O=C1N/C(=N\c2nc(-c3ccccc3)cs2)S/C1=C\c1ccccc1 | Non-toxic | 59.3% | 67% | 66 µM | 25.2 µM (≈ 9.16 µg/mL) | 19 µM (≈ 6.91 µg/mL) | 25.2 µM (≈ 9.16 µg/mL) | 25.2 µM (≈ 9.16 µg/mL) | 25.2 µM (≈ 9.16 µg/mL) | 25.2 µM (≈ 9.16 µg/mL) | 19 µM (≈ 6.91 µg/mL) | 25.2 µM (≈ 9.16 µg/mL) | 19 µM (≈ 6.91 µg/mL) | 12.6 µM (≈ 4.58 µg/mL) | 19 µM (≈ 6.91 µg/mL) | 19 µM (≈ 6.91 µg/mL) | 108 µM (≈ 39.3 µg/mL) | 108 µM (≈ 39.3 µg/mL) | 27 µM (≈ 9.81 µg/mL) | 27 µM (≈ 9.81 µg/mL) | MBC (Micrococcus flavus [21]): 27 µM (≈ 9.81 µg/mL); MBC (Staphylococcus aureus [22]): 108 µM (≈ 39.3 µg/mL); MIC (Escherichia coli [23]): 54 µM (≈ 19.6 µg/mL); MIC (Listeria monocytogenes [24]): 27 µM (≈ 9.81 µg/mL); MIC (Pseudomonas aeruginosa [25]): 27 µM (≈ 9.81 µg/mL); MIC (Micrococcus flavus [26]): 27 µM (≈ 9.81 µg/mL); MIC (Bacillus cereus [27]): 6.8 µM (≈ 2.47 µg/mL); MIC (Staphylococcus aureus [28]): 54 µM (≈ 19.6 µg/mL)
3 | COc1ccc2c(c1)c(CC(=O)O)c(C)n2C(=O)c1ccc(Cl)cc1 [INDOMETHACIN] | – | – | – | – | – | – | – | – | – | – | – | – | – | – | – | – | – | – | – | – | inhibition [3]: inactive; IC50 [4]: Not Active
